Laboratory results: ChEMBL document CHEMBL3259731, “Design, synthesis, and biological evaluation of novel FAK scaffold inhibitors targeting the FAK-VEGFR3 protein-protein interaction” (Eur J Med Chem, 2014)
The source made the active and inactive calls.

What was measured:
MIA PaCa-2 [1] = assay: Cytotoxicity against human MIAPaCa2 cells transfected with retroviral expression vector pMSCV-LucSh assessed as growth inhibition at 50 uM after 72 hrs by MTS assay; format: functional, cell-based
Method in brief: (§1)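 Cells seeded at 5000/well, attached overnight, then given 50 µM of each analog for 72 h at 37 °C. MTS reagent added for about 1 h, absorbance read at 570 nm. Viability normalized to DMSO/untreated controls. Three independent experiments, each with 3–5 replicate wells per concentration. Cells kept in DMEM with 10% FBS.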

U-87MG ATCC = assay: Cytotoxicity against human U87 cells assessed as growth inhibition at 50 uM after 72 hrs by MTS assay; format: functional, cell-based
Method in brief: (§2)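 MTS assay. Cells kept in DMEM with 10% FBS, plated at 5000 cells/well and left to attach overnight, then exposed to compound (screening at 50 µM) for 72 h at 37 °C. MTS reagent added for about 1 h, then absorbance read at 570 nm. Viability normalized to DMSO/untreated controls. Three independent experiments, 3–5 replicate wells per concentration.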

A-375 = assay: Cytotoxicity against human A375 cells assessed as growth inhibition at 50 uM after 72 hrs by MTS assay; format: functional, cell-based; method in brief: as §2
C8161 = assay: Cytotoxicity against human C8161 cells assessed as growth inhibition at 50 uM after 72 hrs by MTS assay; format: functional, cell-based; method in brief: as §2
MDA-MB-231 = assay: Cytotoxicity against human MDA-MB-231 cells assessed as growth inhibition at 50 uM after 72 hrs by MTS assay; format: functional, cell-based; method in brief: as §2
PANC-1 = assay: Cytotoxicity against human PANC1 cells transfected with retroviral expression vector pMSCV-LucSh assessed as growth inhibition at 50 uM after 72 hrs by MTS assay; format: functional, cell-based; method in brief: as §1
Focal adhesion kinase 1 [2] = target: T1, Focal adhesion kinase 1 (Homo sapiens, UniProt Q05397); assay: Binding affinity to biotinylated human FAK FAT domain by biolayer interoferometry
Method in brief: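 Bio-layer interferometry on super streptavidin biosensor tips, pre-wetted in buffer for a baseline before FAT protein immobilization. Association and dissociation measured over 210 s at two small-molecule concentrations. Kon, Koff and Kd derived from the kinetic fits.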

[3] = target: Platelet-derived growth factor receptor alpha (Homo sapiens) (UniProt P16234); assay: Inhibition of PDGFRA (unknown origin) at 1 uM by Z'-LYTE assay relative to control
Method in brief: (§3)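 Z'-LYTE SelectScreen single-point biochemical kinase assay, done by an outside service. Compound at 1 µM with 100 µM ATP in the reaction. Percent inhibition calculated per the Z'-LYTE analysis protocol, as the mean of two independent runs.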

MCF7 [4] = assay: Cytotoxicity against human MCF7 cells overexpressing VEGFR-3/FAK assessed as inhibition of colony formation at 10 uM after 14 days by 1,9-dimethyl-methylene blue staining-based assay; format: functional, cell-based
Method in brief: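 Colony formation. 700 cells/well seeded with compound added immediately, then incubated at 37 °C for 10–14 days (legend: 14 days). Colonies stained for 1 h with 0.25% 1,9-dimethyl-methylene blue in 50% methanol, washed, dried and scanned. Duplicate wells, three independent experiments.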

[5] = target: Insulin-like growth factor 1 receptor (Homo sapiens) (UniProt P08069); assay: Inhibition of IGF1R (unknown origin) at 1 uM by Z'-LYTE assay relative to control; method in brief: as §3
[6] = target: Epidermal growth factor receptor (Homo sapiens) (UniProt P00533); assay: Inhibition of EGFR (unknown origin) at 1 uM by Z'-LYTE assay relative to control; method in brief: as §3
[7] = target: T2, Focal adhesion kinase 1/vascular endothelial growth factor receptor 3 (Homo sapiens) (UniProt P35916+Q05397); assay: Inhibition of FAK/VEGFR-3 interaction in human MIAPaCa2 cells transfected with retroviral expression vector pMSCV-LucSh assessed as reduction in VEGFR3 pan-phosphorylated tyrosine level after 24 hrs by densitometric analysis; format: cell-based; conditions: MIA PaCa-2
Method in brief: (§4)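 Cells treated at increasing doses for 24 h, then lysed in NP40 buffer with inhibitors. 500 or 800 µg lysate precleared, then immunoprecipitated with FAK 4.47 or VEGFR3 9D9, with isotype IgG and no-antibody controls, overnight with Protein A/G beads at 4 °C. Immunoblotted for pan-phosphotyrosine (4G10), total FAK and total VEGFR3. Bands quantified by densitometry.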

[8] = target: Protein-tyrosine kinase 2-beta (Homo sapiens) (UniProt Q14289); assay: Inhibition of PTK2B (unknown origin) at 1 uM by Z'-LYTE assay relative to control; method in brief: as §3
[9] = target: T2, Focal adhesion kinase 1/vascular endothelial growth factor receptor 3 (Homo sapiens); assay: Inhibition of FAK/VEGFR-3 interaction in human MIAPaCa2 cells transfected with retroviral expression vector pMSCV-LucSh assessed as decrease in levels of VEGFR3 and phosphorylated tyrosine residues associated with FAK protein after 24 hrs by densitometric analysis; format: cell-based; conditions: MIA PaCa-2; method in brief: as §4
[10] = target: T2, Focal adhesion kinase 1/vascular endothelial growth factor receptor 3 (Homo sapiens); assay: Inhibition of FAK/VEGFR-3 interaction in human MCF7 cells assessed as decrease in VEGFR3 protein level at 10 uM after 24 hrs by immunoprecipitation assay; format: cell-based
Method in brief: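 MCF7-VEGFR3 cells treated with selected analogs for 24 h, then lysed in NP40 buffer. FAK immunoprecipitated with clone 4.47 after preclearing, 2 h antibody binding and overnight incubation with Protein A/G beads at 4 °C. Co-precipitated VEGFR3 and total FAK detected by immunoblot on 7.5% gel.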

Focal adhesion kinase 1 [11] = target: T1, Focal adhesion kinase 1; assay: Inhibition of PTK2 (unknown origin) at 1 uM by Z'-LYTE assay relative to control; method in brief: as §3
Target sequence in this assay (Q05397 2-1052 limits assumed): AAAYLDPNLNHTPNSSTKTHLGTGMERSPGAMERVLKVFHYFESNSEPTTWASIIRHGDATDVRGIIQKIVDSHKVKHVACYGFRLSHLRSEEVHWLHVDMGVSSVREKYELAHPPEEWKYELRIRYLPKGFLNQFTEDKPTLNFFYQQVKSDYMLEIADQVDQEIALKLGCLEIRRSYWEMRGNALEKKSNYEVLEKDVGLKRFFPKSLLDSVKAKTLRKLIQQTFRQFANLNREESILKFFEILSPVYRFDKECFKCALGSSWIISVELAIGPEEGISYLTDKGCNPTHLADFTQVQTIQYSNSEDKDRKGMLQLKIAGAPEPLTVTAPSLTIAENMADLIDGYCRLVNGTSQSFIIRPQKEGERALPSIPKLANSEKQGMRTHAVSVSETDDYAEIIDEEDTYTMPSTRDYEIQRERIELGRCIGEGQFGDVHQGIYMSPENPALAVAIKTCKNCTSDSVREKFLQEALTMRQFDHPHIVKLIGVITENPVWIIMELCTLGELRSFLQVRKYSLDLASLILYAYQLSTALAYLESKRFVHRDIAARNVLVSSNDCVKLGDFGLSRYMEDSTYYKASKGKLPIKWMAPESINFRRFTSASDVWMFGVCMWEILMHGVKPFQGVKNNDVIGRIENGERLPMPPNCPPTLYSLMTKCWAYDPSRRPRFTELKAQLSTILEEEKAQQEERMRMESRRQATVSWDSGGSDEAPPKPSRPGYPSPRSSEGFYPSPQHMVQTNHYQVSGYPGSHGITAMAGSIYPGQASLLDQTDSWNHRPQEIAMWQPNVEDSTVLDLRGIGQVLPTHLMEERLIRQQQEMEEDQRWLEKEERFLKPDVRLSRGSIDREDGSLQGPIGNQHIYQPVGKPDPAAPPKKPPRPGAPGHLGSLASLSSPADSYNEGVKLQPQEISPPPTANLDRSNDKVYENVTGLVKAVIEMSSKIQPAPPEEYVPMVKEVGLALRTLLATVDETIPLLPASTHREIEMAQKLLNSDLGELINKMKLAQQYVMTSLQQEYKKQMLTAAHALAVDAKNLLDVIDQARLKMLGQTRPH

[12] = target: T2, Focal adhesion kinase 1/vascular endothelial growth factor receptor 3 (Homo sapiens); assay: Inhibition of FAK/VEGFR-3 interaction in human MIAPaCa2 cells transfected with retroviral expression vector pMSCV-LucSh assessed as reduction in VEGFR3 pan-phosphorylated tyrosine level after 24 hrs by immunoprecipitation assay; format: cell-based; conditions: MIA PaCa-2; method in brief: as §4
MIA PaCa-2 [13] = assay: Induction of apoptosis in human MIAPaCa2 cells transfected with retroviral expression vector pMSCV-LucSh at 70 uM after 24 hrs by CellEvent/TMRM dye-based microscopic analysis; format: functional, cell-based
Method in brief: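 10,000 cells/well plated and adhered overnight, then drug added for 24 h. Stained with 5 µM CellEvent caspase-3/7 dye plus 2.5 µM TMRM in PBS, 30 min at 37 °C in the dark. Imaged by fluorescence microscopy, and bright-green apoptotic nuclei counted in 6–8 fields per condition. Percent apoptosis normalized to control, from three independent experiments, compared by Student t test.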

MIA PaCa-2 [14] = assay: Induction of apoptosis in human MIAPaCa2 cells transfected with retroviral expression vector pMSCV-LucSh assessed as increase in caspase-3 cleavage after 24 hrs; format: functional, cell-based
Method in brief: (§5)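 Cells seeded to reach about 80% confluence at 24 h, then drug-treated at increasing doses for 24 h at 37 °C. Lysed in 1% NP40 buffer with protease and phosphatase inhibitors. 30 µg protein run on SDS gel and transferred to PVDF. Immunoblotted overnight at 4 °C with caspase-3 and PARP rabbit polyclonals for cleavage products. ECL detection.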

MCF7 [15] = assay: Induction of apoptosis in human MCF7 cells overexpressing VEGFR-3/FAK assessed as increase in PARP cleavage after 24 hrs; format: functional, cell-based
Method in brief: (§6)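 MCF7-VEGFR3 cells grown to about 80% confluence, then given compound at the indicated concentrations for 24 h at 37 °C. Lysed in 1% NP40 buffer with phosphatase and protease inhibitors. 30 µg protein run by SDS-PAGE and immunoblotted with caspase-3 and PARP rabbit polyclonal antibodies, detected by ECL.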

[16] = target: Proto-oncogene tyrosine-protein kinase Src (Homo sapiens) (UniProt P12931); assay: Inhibition of SRC (unknown origin) at 1 uM by Z'-LYTE assay relative to control; method in brief: as §3
MIA PaCa-2 [17] = assay: Induction of apoptosis in human MIAPaCa2 cells transfected with retroviral expression vector pMSCV-LucSh assessed as increase in PARP cleavage after 24 hrs; format: functional, cell-based; method in brief: as §5
MCF7 [18] = assay: Induction of apoptosis in human MCF7 cells overexpressing VEGFR-3/FAK assessed as increase in caspase-3 cleavage after 24 hrs; format: functional, cell-based; method in brief: as §6
MIA PaCa-2 [19] = assay: Cytotoxicity against human MIAPaCa2 cells transfected with retroviral expression vector pMSCV-LucSh assessed as inhibition of colony formation at 10 uM after 14 days by 1,9-dimethyl-methylene blue staining-based assay; format: functional, cell-based
Method in brief: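 700 cells/well seeded, and compound added at once at the specified concentrations. Incubated 10–14 days at 37 °C (figure legend gives 14 days). Colonies stained with 0.25% 1,9-dimethyl-methylene blue in 50% methanol for 1 h, washed, dried and scanned. Run in duplicate and repeated three times independently.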

[20] = target: T2, Focal adhesion kinase 1/vascular endothelial growth factor receptor 3 (Homo sapiens); assay: Inhibition of FAK/VEGFR-3 interaction in human MIAPaCa2 cells transfected with retroviral expression vector pMSCV-LucSh assessed as decrease in levels of VEGFR3 and phosphorylated tyrosine residues associated with FAK protein after 24 hrs by immunoprecipitation assay; format: cell-based; conditions: MIA PaCa-2; method in brief: as §4
[21] = target: RAC-alpha serine/threonine-protein kinase (Homo sapiens) (UniProt P31749); assay: Inhibition of AKT1 (unknown origin) at 1 uM by Z'-LYTE assay relative to control; method in brief: as §3
[22] = target: Vascular endothelial growth factor receptor 2 (Homo sapiens) (UniProt P35968); assay: Inhibition of KDR (unknown origin) at 1 uM by Z'-LYTE assay relative to control; method in brief: as §3
MCF7 [23] = assay: Cytotoxicity against human MCF7 cells overexpressing VEGFR-3/FAK after 72 hrs by MTS assay; format: functional, cell-based; method in brief: as §2
[24] = target: Vascular endothelial growth factor receptor 3 (Homo sapiens) (UniProt P35916); assay: Inhibition of FLT4 (unknown origin) at 1 uM by Z'-LYTE assay relative to control
Method in brief: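 Z'-LYTE SelectScreen single-point biochemical kinase assay, run as a contracted service. Compound at 1 µM and ATP at 100 µM in the reaction. Percent inhibition calculated per the Z'-LYTE analysis protocol, given as the mean of two independent runs.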

[25] = target: Vascular endothelial growth factor receptor 1 (Homo sapiens) (UniProt P17948); assay: Inhibition of FLT1 (unknown origin) at 1 uM by Z'-LYTE assay relative to control; method in brief: as §3

T2 sequence (P35916 whole entry, looked up): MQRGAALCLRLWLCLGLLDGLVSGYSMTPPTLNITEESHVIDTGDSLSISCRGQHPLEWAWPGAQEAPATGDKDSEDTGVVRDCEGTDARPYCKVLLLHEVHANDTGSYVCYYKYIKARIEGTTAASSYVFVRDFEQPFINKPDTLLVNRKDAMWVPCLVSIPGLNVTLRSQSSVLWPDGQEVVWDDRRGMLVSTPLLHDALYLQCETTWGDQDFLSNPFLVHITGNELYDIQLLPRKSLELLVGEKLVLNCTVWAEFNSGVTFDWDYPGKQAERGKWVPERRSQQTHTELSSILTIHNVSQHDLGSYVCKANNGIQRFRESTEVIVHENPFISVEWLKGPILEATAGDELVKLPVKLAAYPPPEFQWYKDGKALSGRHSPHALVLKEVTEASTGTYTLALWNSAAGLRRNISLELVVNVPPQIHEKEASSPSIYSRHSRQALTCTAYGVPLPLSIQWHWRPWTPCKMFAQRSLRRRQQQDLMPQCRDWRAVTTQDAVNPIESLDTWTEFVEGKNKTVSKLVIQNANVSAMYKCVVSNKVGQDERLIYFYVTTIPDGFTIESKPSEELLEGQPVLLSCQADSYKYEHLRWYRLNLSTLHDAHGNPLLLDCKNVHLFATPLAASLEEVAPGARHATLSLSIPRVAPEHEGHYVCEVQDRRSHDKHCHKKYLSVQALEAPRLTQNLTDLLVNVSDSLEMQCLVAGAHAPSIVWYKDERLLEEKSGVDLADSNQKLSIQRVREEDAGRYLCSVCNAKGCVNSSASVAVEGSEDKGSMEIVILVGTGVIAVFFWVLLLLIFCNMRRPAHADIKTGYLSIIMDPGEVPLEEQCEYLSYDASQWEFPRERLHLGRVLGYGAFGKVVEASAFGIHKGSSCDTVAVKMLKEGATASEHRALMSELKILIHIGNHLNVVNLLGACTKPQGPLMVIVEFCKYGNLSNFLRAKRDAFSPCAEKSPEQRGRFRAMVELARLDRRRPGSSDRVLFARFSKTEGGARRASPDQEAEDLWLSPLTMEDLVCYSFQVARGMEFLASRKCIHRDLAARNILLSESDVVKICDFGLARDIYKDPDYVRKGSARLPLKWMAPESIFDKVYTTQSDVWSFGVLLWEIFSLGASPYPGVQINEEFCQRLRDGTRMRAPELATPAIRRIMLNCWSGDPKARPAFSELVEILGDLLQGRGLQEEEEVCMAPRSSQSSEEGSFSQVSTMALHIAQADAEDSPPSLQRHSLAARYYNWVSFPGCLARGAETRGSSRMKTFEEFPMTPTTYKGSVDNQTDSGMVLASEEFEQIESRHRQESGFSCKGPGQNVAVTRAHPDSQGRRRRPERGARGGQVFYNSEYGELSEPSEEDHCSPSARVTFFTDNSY
T2 sequence (Q05397 whole entry, looked up): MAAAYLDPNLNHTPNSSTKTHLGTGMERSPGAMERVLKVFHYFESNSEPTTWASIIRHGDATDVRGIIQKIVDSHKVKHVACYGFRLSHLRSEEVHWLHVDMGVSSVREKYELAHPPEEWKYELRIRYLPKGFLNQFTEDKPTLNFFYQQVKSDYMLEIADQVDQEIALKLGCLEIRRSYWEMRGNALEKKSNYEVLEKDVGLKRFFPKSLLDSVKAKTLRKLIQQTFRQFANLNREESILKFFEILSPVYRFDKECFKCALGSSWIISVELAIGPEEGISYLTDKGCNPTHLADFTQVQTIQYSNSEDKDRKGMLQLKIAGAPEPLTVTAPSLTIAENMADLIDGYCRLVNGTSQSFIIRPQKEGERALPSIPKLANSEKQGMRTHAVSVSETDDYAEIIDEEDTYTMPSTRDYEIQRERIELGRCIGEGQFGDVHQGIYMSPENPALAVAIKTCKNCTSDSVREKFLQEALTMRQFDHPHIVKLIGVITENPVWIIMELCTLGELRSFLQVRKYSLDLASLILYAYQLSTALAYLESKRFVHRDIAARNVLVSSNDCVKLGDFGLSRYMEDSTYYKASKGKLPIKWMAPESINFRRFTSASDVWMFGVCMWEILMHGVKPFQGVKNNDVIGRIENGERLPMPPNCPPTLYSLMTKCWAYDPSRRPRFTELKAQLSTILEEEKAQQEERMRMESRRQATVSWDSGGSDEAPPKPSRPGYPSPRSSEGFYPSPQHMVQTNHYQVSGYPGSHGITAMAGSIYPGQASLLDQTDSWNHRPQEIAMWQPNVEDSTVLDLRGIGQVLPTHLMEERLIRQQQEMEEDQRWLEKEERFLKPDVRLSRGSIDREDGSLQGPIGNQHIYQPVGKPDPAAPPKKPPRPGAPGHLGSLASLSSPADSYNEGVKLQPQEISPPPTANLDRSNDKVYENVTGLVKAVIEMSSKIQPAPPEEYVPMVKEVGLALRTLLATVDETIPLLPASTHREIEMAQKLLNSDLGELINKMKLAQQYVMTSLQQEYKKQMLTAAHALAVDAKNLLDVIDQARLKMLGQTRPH
Sequence of Proto-oncogene tyrosine-protein kinase Src (Homo sapiens) (P12931 2-536 limits assumed): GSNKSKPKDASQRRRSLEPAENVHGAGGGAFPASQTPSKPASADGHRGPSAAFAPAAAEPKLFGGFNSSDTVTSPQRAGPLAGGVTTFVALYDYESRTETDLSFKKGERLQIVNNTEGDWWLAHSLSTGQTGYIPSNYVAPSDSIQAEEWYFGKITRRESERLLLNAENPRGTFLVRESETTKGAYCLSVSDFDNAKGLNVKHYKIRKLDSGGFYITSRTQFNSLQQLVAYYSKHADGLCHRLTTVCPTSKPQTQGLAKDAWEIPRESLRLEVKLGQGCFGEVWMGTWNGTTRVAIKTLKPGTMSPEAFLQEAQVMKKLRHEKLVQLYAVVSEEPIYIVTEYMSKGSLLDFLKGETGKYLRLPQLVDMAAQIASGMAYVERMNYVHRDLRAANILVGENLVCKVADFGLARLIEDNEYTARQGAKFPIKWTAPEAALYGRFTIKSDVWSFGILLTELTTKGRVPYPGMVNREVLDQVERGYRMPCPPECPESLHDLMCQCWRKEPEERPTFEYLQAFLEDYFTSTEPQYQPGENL
Sequence of RAC-alpha serine/threonine-protein kinase (Homo sapiens) (P31749 whole entry): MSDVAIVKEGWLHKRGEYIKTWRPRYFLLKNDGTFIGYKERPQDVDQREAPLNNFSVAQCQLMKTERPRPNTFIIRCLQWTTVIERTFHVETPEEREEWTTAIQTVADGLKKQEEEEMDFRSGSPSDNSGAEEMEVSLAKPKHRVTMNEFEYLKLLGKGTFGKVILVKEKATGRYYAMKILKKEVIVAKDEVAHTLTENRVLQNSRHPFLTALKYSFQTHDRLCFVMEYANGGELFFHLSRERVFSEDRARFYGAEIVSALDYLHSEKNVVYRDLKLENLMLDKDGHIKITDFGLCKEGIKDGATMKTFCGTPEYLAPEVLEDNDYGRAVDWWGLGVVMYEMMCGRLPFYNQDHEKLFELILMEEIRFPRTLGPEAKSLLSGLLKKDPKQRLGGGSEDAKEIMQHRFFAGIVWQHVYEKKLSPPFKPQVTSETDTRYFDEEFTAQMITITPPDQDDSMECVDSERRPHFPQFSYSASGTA
Sequence of Vascular endothelial growth factor receptor 3 (Homo sapiens) (P35916 whole entry): as the sequence (P35916 whole entry, looked up) above

CCCCCCCCCCN(CCN(C)C)c1ccccn1
active: growth inhibition (GI) (MIA PaCa-2 [1]) | growth inhibition (GI) (U-87MG ATCC) | growth inhibition (GI) (A-375) | growth inhibition (GI) (C8161) | growth inhibition (GI) (MDA-MB-231) | growth inhibition (GI) (PANC-1)

CN(C)CCN(Cc1ccc(Cl)cc1)c1ccc2ccccc2n1
1%: inhibition [25]
18 nM: Kd (Focal adhesion kinase 1 [2])
7%: inhibition [21]
11%: inhibition [5]
13%: inhibition (Focal adhesion kinase 1 [11])
3%: inhibition [16]
4%: inhibition [6] | inhibition [24]
8%: inhibition [3]
0%: inhibition [8]
14%: inhibition [22]
active: inhibition (MCF7 [4]) | growth inhibition (GI) (MIA PaCa-2 [1]) | inhibition [7] Dose-dependent effect | inhibition [9] Dose-dependent effect | inhibition [10] | inhibition [12] Dose-dependent effect | Activity (MIA PaCa-2 [13]) | Activity (MIA PaCa-2 [14]) Dose-dependent effect | Activity (MCF7 [15]) Dose-dependent effect | Activity (MIA PaCa-2 [17]) Dose-dependent effect | Activity (MCF7 [18]) Dose-dependent effect | inhibition (MIA PaCa-2 [19]) | growth inhibition (GI) (PANC-1) | inhibition [20] Dose-dependent effect | Activity (MCF7 [23])

CN(C)CCNc1ccccn1
inactive: Activity (Focal adhesion kinase 1 [2]) | growth inhibition (GI) (MIA PaCa-2 [1]) | growth inhibition (GI) (U-87MG ATCC) | growth inhibition (GI) (A-375) | growth inhibition (GI) (C8161) | growth inhibition (GI) (MDA-MB-231) | growth inhibition (GI) (PANC-1)

CCCCCCN(CCN(C)C)c1ccccc1
inactive: growth inhibition (GI) (MIA PaCa-2 [1]) | growth inhibition (GI) (U-87MG ATCC) | growth inhibition (GI) (A-375) | growth inhibition (GI) (C8161) | growth inhibition (GI) (MDA-MB-231) | growth inhibition (GI) (PANC-1)
